{"source": "ChEMBL document CHEMBL4130355", "about": "“Development of a series of novel 4-anlinoquinazoline derivatives possessing quinazoline skeleton: Design, synthesis, EGFR kinase inhibitory efficacy, and evaluation of anticancer activities in vitro” (Eur J Med Chem, 2017)", "key": {"DU-145": {"test_system": "DU-145", "experiment": "Antiproliferative activity against human DU145 cells after 72 hrs by MTT assay", "assay_type": "functional, cell-based", "details": "DU-145, 72 h"}, "MCF7": {"test_system": "MCF7", "experiment": "Antiproliferative activity against human MCF7 cells after 72 hrs by MTT assay", "assay_type": "functional, cell-based", "details": "MCF7, 72 h"}, "A549 [1]": {"test_system": "A549", "experiment": "Antiproliferative activity against human A549 cells after 72 hrs by MTT assay", "assay_type": "functional, cell-based", "details": "A549, 72 h"}, "HepG2 [2]": {"test_system": "HepG2", "experiment": "Antiproliferative activity against human HepG2 cells at 0.1 uM after 72 hrs by MTT assay realtive to control", "assay_type": "functional", "how_it_was_run": "(§1)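 MTT assay in triplicate wells. Cells (2 × 10^3/well) were attached 24 h, then treated at 0.1, 1, 10, 50 or 100 µM for 24, 48 or 72 h. MTT added for 4 h, SDS solubilisation, absorbance at 570/650 nm. Inhibition = 1 − (OD treated − blank)/(OD control − blank). Reported as mean ± SD of three independent experiments.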"}, "HepG2 [3]": {"test_system": "HepG2", "experiment": "Antiproliferative activity against human HepG2 cells at 0.1 uM after 24 hrs by MTT assay realtive to control", "assay_type": "functional", "how_it_was_run": "as §1"}, "HepG2 [4]": {"test_system": "HepG2", "experiment": "Antiproliferative activity against human HepG2 cells at 1 uM after 24 hrs by MTT assay realtive to control", "assay_type": "functional", "how_it_was_run": "as §1"}, "HepG2 [5]": {"test_system": "HepG2", "experiment": "Antiproliferative activity against human HepG2 cells at 0.1 uM after 48 hrs by MTT assay realtive to control", "assay_type": "functional", "how_it_was_run": "as §1"}, "HepG2 [6]": {"test_system": "HepG2", "experiment": "Antiproliferative activity against human HepG2 cells at 10 uM after 48 hrs by MTT assay realtive to control", "assay_type": "functional", "how_it_was_run": "as §1"}, "A549 [7]": {"test_system": "A549", "experiment": "Antiproliferative activity against human A549 cells at 1 uM after 24 hrs by MTT assay relative to control", "assay_type": "functional", "how_it_was_run": "as §1"}, "A549 [8]": {"test_system": "A549", "experiment": "Antiproliferative activity against human A549 cells at 100 uM after 24 hrs by MTT assay relative to control", "assay_type": "functional", "how_it_was_run": "as §1"}, "A549 [9]": {"test_system": "A549", "experiment": "Antiproliferative activity against human A549 cells at 1 uM after 48 hrs by MTT assay relative to control", "assay_type": "functional", "how_it_was_run": "as §1"}, "A549 [10]": {"test_system": "A549", "experiment": "Antiproliferative activity against human A549 cells at 10 uM after 72 hrs by MTT assay relative to control", "assay_type": "functional", "how_it_was_run": "as §1"}, "A549 [11]": {"test_system": "A549", "experiment": "Antiproliferative activity against human A549 cells at 50 uM after 72 hrs by MTT assay relative to control", "assay_type": "functional", "how_it_was_run": "as §1"}, "A549 [12]": {"test_system": "A549", "experiment": "Antiproliferative activity against human A549 cells at 100 uM after 72 hrs by MTT assay relative to control", "assay_type": "functional", "how_it_was_run": "as §1"}, "HepG2 [13]": {"test_system": "HepG2", "experiment": "Antiproliferative activity against human HepG2 cells after 24 hrs by MTT assay", "assay_type": "functional, cell-based", "details": "HepG2, 24 h", "how_it_was_run": "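MTT read-out. Cells seeded at 2 × 10^3/well, attached 24 h at 37 °C in 5% CO2, then exposed to 0.1–100 µM for 24, 48 or 72 h. MTT for 4 h, formazan dissolved in 10% SDS/NH4Cl for 10 h, absorbance at 570 nm corrected at 650 nm. % inhibition computed against untreated and blank wells. IC50 is the mean of at least three independent experiments.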"}, "[14]": {"experiment": "Antiproliferative activity against human CCC-HPF1 cells after 72 hrs by MTT assay", "assay_type": "ADME, cell-based", "details": "CCC-HPF-1, 72 h"}, "HepG2 [15]": {"test_system": "HepG2", "experiment": "Cell cycle arrest in human HepG2 assessed as accumulation at G0/G1 phase at 10 uM after 48 hrs by propidium iodide-staining based flow cytometry (reference value: 69.40%)", "assay_type": "functional", "how_it_was_run": "(§2)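 HepG2 cells at 5.0 × 10^5/well were grown 24 h, then treated at 0, 2.5, 5.0 or 10.0 µM for 48 h alongside medium-only wells. Cells fixed in 70% ice-cold ethanol for ≥24 h, treated with RNase A at 37 °C for 30 min, then stained with propidium iodide for 30 min at 4 °C in the dark. DNA content read by flow cytometry. Average of at least three experiments.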"}, "HepG2 [16]": {"test_system": "HepG2", "experiment": "Cell cycle arrest in human HepG2 assessed as accumulation at S phase at 2.5 uM after 48 hrs by propidium iodide-staining based flow cytometry (reference value: 21.46%)", "assay_type": "functional", "how_it_was_run": "as §2"}, "HepG2 [17]": {"test_system": "HepG2", "experiment": "Cell cycle arrest in human HepG2 assessed as accumulation at G2/M phase at 10 uM after 48 hrs by propidium iodide-staining based flow cytometry (reference value: 9.13%)", "assay_type": "functional", "how_it_was_run": "as §2"}, "HepG2 [18]": {"test_system": "HepG2", "experiment": "Induction of apoptosis in human HepG2 cells assessed as viable cells at 5 uM after 48 hrs by Annexin V-FITC/propidium iodide double staining-based flow cytometry (reference value: 86.4%)", "assay_type": "functional", "details": "HepG2, 48 h, read-out: Activity"}, "HepG2 [19]": {"test_system": "HepG2", "experiment": "Induction of apoptosis in human HepG2 cells assessed as early apoptotic cells at 10 uM after 48 hrs by Annexin V-FITC/propidium iodide double staining-based flow cytometry (reference value: 8.7%)", "assay_type": "functional"}, "HepG2 [20]": {"test_system": "HepG2", "experiment": "Induction of apoptosis in human HepG2 cells assessed as late apoptotic cells at 5 uM after 48 hrs by Annexin V-FITC/propidium iodide double staining-based flow cytometry (reference value: 4.3%)", "assay_type": "functional"}, "HepG2 [21]": {"test_system": "HepG2", "experiment": "Induction of apoptosis in human HepG2 cells assessed as chromatin condensation at 2.5 to 20 uM after 48 hrs by Hoechst 33342/propidium iodide double staining based laser scanning confocal microscopy", "assay_type": "functional, cell-based", "how_it_was_run": "(§3)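 HepG2 plated at 5.0 × 10^4 cells/well in DMEM with 10% FBS, 24 h at 37 °C, then treated 48 h (2.5–20 µM). After two ice-cold PBS washes, cells were stained with Hoechst 33342/PI mixed 1:1 for 30 min at 37 °C in the dark, washed three times, and imaged by laser scanning confocal microscopy at 200×.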"}, "HepG2 [22]": {"test_system": "HepG2", "experiment": "Induction of apoptosis in human HepG2 cells assessed as nuclear fragmentation at 2.5 to 20 uM after 48 hrs by Hoechst 33342/propidium iodide double staining based laser scanning confocal microscopy", "assay_type": "functional, cell-based", "how_it_was_run": "as §3"}, "HepG2 [23]": {"test_system": "HepG2", "experiment": "Induction of apoptosis in human HepG2 cells assessed as intracellular free Ca2+ levels at 2.5 uM after 48 hrs by FL1 channel/FACS analysis (reference value: 14.2%)", "assay_type": "functional", "how_it_was_run": "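HepG2 seeded at 5.0 × 10^5 cells/mL, 24 h at 37 °C in 5% CO2, then treated 48 h (2.5–20 µM). Harvested cells were washed in ice-cold PBS and loaded with 4 µM Fluo-3/AM for 30 min. After trypsinizing, they were washed twice and resuspended in HEPES, and fluorescence was measured in the FL-1 channel by flow cytometry. Values are averages of at least three independent experiments.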"}, "HepG2 [24]": {"test_system": "HepG2", "experiment": "Induction of apoptosis in human HepG2 cells assessed as caspase-3 activity at 10 uM after 48 hrs by colorimetric assay relative to control", "assay_type": "functional", "how_it_was_run": "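After 48 h treatment, HepG2 were rinsed in ice-cold PBS and lysed 1–1.5 h on ice in buffer with 1% DTT. Lysate was spun at 10,000×g for 1 min at 4 °C; supernatant protein was measured by Bradford. Supernatant was mixed with 2× reaction buffer (1% DTT) plus caspase-3 chromogenic peptide substrate, held 4 h at 37 °C, and read at 405 nm.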"}, "HepG2 [25]": {"test_system": "HepG2", "experiment": "Cell cycle arrest in human HepG2 assessed as decrease in cell levels at G0/G1 phase after 48 hrs by propidium iodide-staining based flow cytometry", "assay_type": "functional", "how_it_was_run": "as §2"}, "[26]": {"target": "T1, Epidermal growth factor receptor (Homo sapiens, UniProt P00533)", "T1 sequence (P00533 whole entry)": "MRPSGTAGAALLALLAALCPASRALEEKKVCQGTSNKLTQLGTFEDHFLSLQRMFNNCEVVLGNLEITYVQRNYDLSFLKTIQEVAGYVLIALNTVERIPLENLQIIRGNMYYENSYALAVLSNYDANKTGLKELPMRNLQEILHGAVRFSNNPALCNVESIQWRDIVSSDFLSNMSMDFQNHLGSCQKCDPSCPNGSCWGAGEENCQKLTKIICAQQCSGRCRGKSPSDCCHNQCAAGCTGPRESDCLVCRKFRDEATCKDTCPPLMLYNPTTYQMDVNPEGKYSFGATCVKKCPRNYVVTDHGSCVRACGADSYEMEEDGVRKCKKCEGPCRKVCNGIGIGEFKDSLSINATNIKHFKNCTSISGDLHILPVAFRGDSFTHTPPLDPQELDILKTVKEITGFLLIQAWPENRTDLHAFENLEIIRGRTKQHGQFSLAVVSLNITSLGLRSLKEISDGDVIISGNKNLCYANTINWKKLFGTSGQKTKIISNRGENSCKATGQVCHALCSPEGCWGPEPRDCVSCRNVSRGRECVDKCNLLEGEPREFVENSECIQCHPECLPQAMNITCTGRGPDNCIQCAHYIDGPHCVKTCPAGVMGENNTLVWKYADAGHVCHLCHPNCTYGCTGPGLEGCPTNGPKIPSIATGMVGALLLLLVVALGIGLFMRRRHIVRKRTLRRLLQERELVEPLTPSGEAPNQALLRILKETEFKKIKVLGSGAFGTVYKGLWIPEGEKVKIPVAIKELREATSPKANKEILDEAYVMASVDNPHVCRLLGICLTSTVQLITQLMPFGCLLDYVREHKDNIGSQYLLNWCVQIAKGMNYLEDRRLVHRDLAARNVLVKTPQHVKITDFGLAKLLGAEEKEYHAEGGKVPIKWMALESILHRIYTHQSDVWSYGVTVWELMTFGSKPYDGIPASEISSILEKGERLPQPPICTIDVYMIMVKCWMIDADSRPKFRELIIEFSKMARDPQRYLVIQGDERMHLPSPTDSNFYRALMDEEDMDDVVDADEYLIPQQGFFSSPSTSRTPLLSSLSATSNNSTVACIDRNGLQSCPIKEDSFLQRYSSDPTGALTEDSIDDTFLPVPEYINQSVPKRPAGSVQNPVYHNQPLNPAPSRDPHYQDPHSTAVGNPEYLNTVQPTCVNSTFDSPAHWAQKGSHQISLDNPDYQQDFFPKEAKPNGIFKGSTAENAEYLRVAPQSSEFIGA", "details": "HEK293, at 0.001 µM"}, "[27]": {"target": "T1, Epidermal growth factor receptor", "details": "HEK293, at 10 µM"}}, "note": "Activity calls are given as the source filed them. The calls are words filed in the database; no cut-off is given here."}
{"smiles": "COc1cc2c(Nc3ccc(C#N)cc3)ncnc2cc1OCCCN1CCC(c2ccccc2)CC1", "values": [{"measurement": "IC50", "setting": "DU-145", "value": 6.79, "unit": "µM"}, {"measurement": "IC50", "setting": "MCF7", "value": 9.8, "unit": "µM"}, {"measurement": "IC50", "setting": "A549 [1]", "value": 9.5, "unit": "µM"}, {"measurement": "Activity", "setting": "HepG2 [2]", "value": 7.4, "unit": "%"}, {"measurement": "Activity", "setting": "HepG2 [3]", "value": 4.4, "unit": "%"}, {"measurement": "Activity", "setting": "HepG2 [4]", "value": 7.9, "unit": "%"}, {"measurement": "Activity", "setting": "HepG2 [5]", "value": 5.7, "unit": "%"}, {"measurement": "Activity", "setting": "HepG2 [6]", "value": 55.6, "unit": "%"}, {"measurement": "Activity", "setting": "A549 [7]", "value": 1.9, "unit": "%"}, {"measurement": "Activity", "setting": "A549 [8]", "value": 91.8, "unit": "%"}, {"measurement": "Activity", "setting": "A549 [9]", "value": 2.9, "unit": "%"}, {"measurement": "Activity", "setting": "A549 [10]", "value": 34.1, "unit": "%"}, {"measurement": "Activity", "setting": "A549 [11]", "value": 86.6, "unit": "%"}, {"measurement": "Activity", "setting": "A549 [12]", "value": 95.5, "unit": "%"}, {"measurement": "IC50", "setting": "HepG2 [13]", "value": 13, "unit": "µM"}, {"measurement": "IC50", "setting": "[14]", "value": 28, "unit": "µM"}, {"measurement": "Activity", "setting": "HepG2 [15]", "value": 60.72, "unit": "%"}, {"measurement": "Activity", "setting": "HepG2 [16]", "value": 22.44, "unit": "%"}, {"measurement": "Activity", "setting": "HepG2 [17]", "value": 9.57, "unit": "%"}, {"measurement": "viability at 5 µM", "setting": "HepG2 [18]", "value": 17.3, "unit": "%"}, {"measurement": "Activity", "setting": "HepG2 [19]", "value": 98.6, "unit": "%"}, {"measurement": "Activity", "setting": "HepG2 [20]", "value": 2, "unit": "%"}, {"measurement": "Activity", "setting": "HepG2 [21]", "value": "Active"}, {"measurement": "Activity", "setting": "HepG2 [22]", "value": "Active"}, {"measurement": "Activity", "setting": "HepG2 [23]", "value": 41.7, "unit": "%"}, {"measurement": "Activity", "setting": "HepG2 [24]", "value": 198, "unit": "%"}, {"measurement": "Activity", "setting": "HepG2 [25]", "value": "Dose-dependent effect"}, {"measurement": "inhibition", "setting": "[26]", "value": 46.2, "unit": "%"}, {"measurement": "inhibition", "setting": "[27]", "value": 99.1, "unit": "%"}]}
